Assay results reported in ChEMBL document CHEMBL1157718, “Characterization of non-lipid autotaxin inhibitors” (Bioorg Med Chem, 2010).
The source made the active and inactive calls.

Assays:
[1] = target: T1, Glycerophosphocholine cholinephosphodiesterase ENPP6 (Homo sapiens) (UniProt Q6UWR7); assay: Inhibition of NPP6 expressed in human HEK293 cells at 10 uM; assay type: cell-based
T1 sequence (whole entry): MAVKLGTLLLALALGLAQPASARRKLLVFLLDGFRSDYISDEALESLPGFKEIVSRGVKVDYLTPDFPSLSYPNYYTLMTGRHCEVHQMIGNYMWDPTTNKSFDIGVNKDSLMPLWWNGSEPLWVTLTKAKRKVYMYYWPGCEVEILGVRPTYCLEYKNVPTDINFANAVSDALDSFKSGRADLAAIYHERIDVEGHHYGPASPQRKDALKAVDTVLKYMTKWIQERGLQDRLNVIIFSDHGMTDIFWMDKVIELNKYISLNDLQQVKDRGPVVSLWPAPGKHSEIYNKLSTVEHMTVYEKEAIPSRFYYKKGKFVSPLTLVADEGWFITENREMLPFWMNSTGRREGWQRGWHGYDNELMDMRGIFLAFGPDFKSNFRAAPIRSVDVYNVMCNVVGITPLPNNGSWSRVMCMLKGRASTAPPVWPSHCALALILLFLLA
How it was run: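 Enzyme was soluble NPP6 in unconcentrated serum-free conditioned medium from transiently transfected HEK293 cells (48 h), making up one-third of the assay volume. Substrate was pNPPC at […] in 100 mM Tris-HCl pH 9.0, 500 mM NaCl, 0.05% Triton X-100, with inhibitor at 10 µM. A405 was read every 2 min and reported at 1 h, blank-subtracted and normalized to vehicle. Mean ± SD of ≥3 wells.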

[2] = target: T2, Ectonucleotide pyrophosphatase/phosphodiesterase family member 7 (Homo sapiens) (UniProt Q6UWV6); assay: Inhibition of NPP7 expressed in human HEK293 cells at 10 uM; assay type: cell-based
T2 sequence (whole entry): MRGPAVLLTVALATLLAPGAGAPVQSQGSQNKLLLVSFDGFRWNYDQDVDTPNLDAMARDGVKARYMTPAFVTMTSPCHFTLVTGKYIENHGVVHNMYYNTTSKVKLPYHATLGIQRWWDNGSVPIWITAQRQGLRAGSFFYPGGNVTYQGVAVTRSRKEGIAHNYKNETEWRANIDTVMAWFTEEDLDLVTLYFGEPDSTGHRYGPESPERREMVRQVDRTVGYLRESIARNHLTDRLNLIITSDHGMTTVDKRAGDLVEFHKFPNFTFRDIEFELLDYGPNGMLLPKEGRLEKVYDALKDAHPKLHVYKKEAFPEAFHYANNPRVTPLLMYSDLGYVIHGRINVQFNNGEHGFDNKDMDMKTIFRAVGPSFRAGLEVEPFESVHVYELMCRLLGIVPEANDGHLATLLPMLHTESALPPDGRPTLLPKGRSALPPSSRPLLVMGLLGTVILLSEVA
How it was run: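 Enzyme was soluble NPP7 in concentrated (10 kDa cutoff) serum-free conditioned medium from transiently transfected HEK293 cells, making up one-third of the assay volume. Substrate was pNPPC at […] in 50 mM Tris-HCl pH 8.5, 150 mM NaCl, 10 mM taurocholic acid, no EDTA, with inhibitor at 10 µM. A405 was read every 2 min and reported at 1 h, normalized to vehicle after blank subtraction. Mean ± SD of ≥3 wells.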

Autotaxin [3] = target: T3, Autotaxin (Homo sapiens, UniProt Q13822)
Autotaxin [4] = target: T3, Autotaxin; remark: listed apart in the source
Autotaxin [5] = target: T3, Autotaxin; remark: listed apart in the source
Autotaxin [6] = target: T3, Autotaxin; remark: listed apart in the source
Autotaxin [7] = target: T3, Autotaxin; assay: Competitive-type inhibition of autotaxin-mediated FS3 hydrolysis by Michaelis-Menten analysis
How it was run: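 ATX from ~10-fold concentrated serum-free conditioned medium of MDA-MB-435 cells. […] Buffer was 50 mM Tris pH 8.0 with salts and 30 µM charcoal-stripped BSA, 37 °C, fluorescence read every 2 min at ex 485/em 528. Initial rates were fitted to inhibition models, and the mechanism was assigned by lowest average percent residuals.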

Autotaxin [8] = target: T3, Autotaxin; assay: Noncompetitive inhibition of autotaxin-mediated pNP-TMP hydrolysis by Michaelis-Menten analysis
How it was run: (§1)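 ATX from ~10-fold concentrated serum-free conditioned medium of MDA-MB-435 cells, used without further manipulation. […] Absorbance at 405 nm read every 2 min gave initial rates. Km came from zero-inhibitor data. Ki (free enzyme) and K'i (enzyme–substrate complex) were fitted by non-linear models, and the mechanism was assigned by the lowest average percent residuals.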

Autotaxin [9] = target: T3, Autotaxin; assay: Noncompetitive inhibition of autotaxin-mediated pNP-TMP hydrolysis by Michaelis-Menten analysis for enzyme-substrate complex; how it was run: as §1

inhibition [1] | inhibition [2] | IC50 (Autotaxin [3]) [µM] | IC50 (Autotaxin [4]) [µM] | Ki (Autotaxin [5]) [µM] | Ki (Autotaxin [6]) [µM] | Ki (Autotaxin [7]) [µM] | Ki (Autotaxin [8]) [µM] | Ki (Autotaxin [9]) [µM] | SMILES
inactive | inactive | – | – | – | – | – | – | – | CCn1cc(C(=O)O)c(=O)c2cnc(N3CCN(C(=S)NC(=O)C4c5ccccc5Oc5ccccc54)CC3)nc21
inactive | inactive | 6.8 | 6.8 | 5.8 | 32.3 | – | – | – | O=C(O)c1ccc(Oc2ccc(C(=O)c3ccc4c(c3)C(=O)N(c3cccc5ccccc35)C4=O)cc2)cc1
inactive | inactive | – | 1.2 | – | – | 1.9 | 6.5 | 6.5 | CCn1cc(C(=O)O)c(=O)c2cnc(N3CCN(C(=S)Nc4cc(Cl)cc(Cl)c4)CC3)nc21
inactive | inactive | 12.8 | – | 15.1 | 40.3 | – | – | – | O=C(O)c1cccc(NC(=O)c2ccc3c(c2)C(=O)N(c2ccc(/N=N/c4ccccc4)cc2)C3=O)c1
inactive | inactive | – | – | – | – | – | – | – | CCn1c(SCC(=O)Nc2ccc(C(=O)O)cc2)nc2nc3c(cc2c1=O)CCCC3
inactive | inactive | 12.8 | – | – | – | 5 | – | – | O=C(O)c1ccc(CN2C(=O)c3ccc(C(=O)c4ccc5c(c4)C(=O)N(Cc4ccc(C(=O)O)cc4)C5=O)cc3C2=O)cc1
